Shown are actives, neighbours in structure and some others; about 4.1% of the full set was active somewhere.
KCNK3 block: human KCNK3 channel inhibition, primary screen; CHO-KCNK3 thallium flux, FluxOR fluorescence; stronger effect = lower value; B-score at 10 µM; 340,000 tested, 0.84% active;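 active means B-score under library mean minus 4 SD, starting fluorescence ratio at most library mean plus 5 SD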;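 further: more negative B-score means stronger inhibition of thallium flux through KCNK3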
KCNQ1 act: human KCNQ1 channel potentiation or activation | B-score at 10 µM | P51787 | 310,000 tested, 0.35% active | AID 2648 | CHO-K1 KCNQ1, thallium flux FluxOR fluorescence; stronger effect = higher value;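 active means fluorescence ratio B-score, a plate-corrected score, at least three library SD, with initial intensity B-score within 5 SD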
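Material: CHO-K1 cells stably expressing KCNQ1. Medium: assay buffer for compound exposure, DMSO matched across wells. Reagent: K+/Tl+ depolarizing stimulus. Compound dosing: single-concentration screen. Times: 37 °C overnight plating, 90-min dark dye load, 20-min compound pretreatment. Technique: FluxOR Tl+ flux fluorescence.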
KCNK9 block: blocks the human KCNK9 two-pore domain potassium channel. Q9NPC2. B-score at 10 µM. AID 488922. 310,000 tested, 1.2% active. HEK293 KCNK9, FluxOR thallium flux fluorescence; stronger effect = lower value;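 active means ratio B-score over 3 SD below the library mean, with starting fluorescence within 5 SD of its mean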;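 further: negative B-score means less thallium flux so channel inhibition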
KCNQ1 block: blocks the human KCNQ1 potassium channel | B-score at 10 µM | 310,000 tested, 1.3% active | CHO-K1 KCNQ1, FluxOR thallium flux fluorescence; stronger effect = higher value;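 active means compounds whose thallium flux B-score, printed positive for inhibition, exceeds three library SD while starting fluorescence stays within three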;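 further: channel opened by potassium depolarization with thallium stimulus after 20 min compound exposure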
KCC2 mod: KCC2 (human) Cl- transport modulation; KCC2 cells, thallium flux FluoZin-2 fluorescence; AID 1456; 190,000 tested, 2.2% active; B-score of Tl+ flux slope (higher = more flux/activation; lower = inhibition) at 10 µM;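 active means thallium flux slope and its plate-corrected score both differing from the plate sample mean at a set confidence after two filtering rounds, in either direction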;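 further: slope of fluorescence scaled to starting intensity during 10 to 20 s after thallium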
Target sequence (Q9H2X9 whole entry, looked up): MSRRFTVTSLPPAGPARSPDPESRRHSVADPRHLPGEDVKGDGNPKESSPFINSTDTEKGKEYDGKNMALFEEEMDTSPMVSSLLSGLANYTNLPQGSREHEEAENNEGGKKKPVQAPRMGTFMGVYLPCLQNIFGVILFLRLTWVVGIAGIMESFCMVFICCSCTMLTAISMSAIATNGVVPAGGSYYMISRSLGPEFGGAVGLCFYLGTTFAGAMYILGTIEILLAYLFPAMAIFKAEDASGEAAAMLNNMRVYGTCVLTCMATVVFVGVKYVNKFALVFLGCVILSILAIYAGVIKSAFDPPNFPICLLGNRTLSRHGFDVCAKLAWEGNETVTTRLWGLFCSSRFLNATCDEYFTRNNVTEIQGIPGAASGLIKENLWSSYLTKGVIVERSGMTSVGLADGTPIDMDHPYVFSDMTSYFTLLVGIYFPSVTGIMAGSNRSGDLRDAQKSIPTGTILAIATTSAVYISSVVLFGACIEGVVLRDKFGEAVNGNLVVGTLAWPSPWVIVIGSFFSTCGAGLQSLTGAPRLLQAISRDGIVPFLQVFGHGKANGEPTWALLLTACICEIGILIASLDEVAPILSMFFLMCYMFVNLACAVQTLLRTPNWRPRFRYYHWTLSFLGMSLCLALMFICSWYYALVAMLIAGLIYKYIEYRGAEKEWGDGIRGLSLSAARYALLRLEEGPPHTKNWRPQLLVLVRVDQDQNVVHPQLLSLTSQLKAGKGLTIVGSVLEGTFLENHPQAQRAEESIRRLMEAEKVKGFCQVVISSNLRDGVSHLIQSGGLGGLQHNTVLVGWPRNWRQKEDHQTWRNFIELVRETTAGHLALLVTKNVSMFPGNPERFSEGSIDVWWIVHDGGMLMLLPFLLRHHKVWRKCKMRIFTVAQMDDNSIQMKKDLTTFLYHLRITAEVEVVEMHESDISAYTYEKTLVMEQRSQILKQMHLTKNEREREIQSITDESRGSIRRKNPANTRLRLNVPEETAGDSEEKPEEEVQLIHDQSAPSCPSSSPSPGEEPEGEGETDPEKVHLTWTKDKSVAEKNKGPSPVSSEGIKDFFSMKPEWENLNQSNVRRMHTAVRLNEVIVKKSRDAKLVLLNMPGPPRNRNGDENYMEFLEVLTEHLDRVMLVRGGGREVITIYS
hERG rescue: shields human hERG channel from block by proarrhythmic agents; AID 1511; CHO-hERG, FluxOR thallium flux, dofetilide IC70 present; Q12809; activation (rescue from dofetilide block), less the hit threshold, % at 10 µM; 310,000 tested, 0.51% active;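 active means activation above the mean of controls blocked by dofetilide plus 5 SD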;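 further: thallium influx through hERG after potassium depolarization seen as dye fluorescence rise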
KCNK3 inh conf: human KCNK3 channel inhibition, confirmation assay; 2,400 tested, 99% active; CHO-KCNK3 thallium flux, FluxOR fluorescence; 0% buffer, 100% carvedilol maximal block; shares compounds with KCNK3 block; ratio percent of control, % at 10 µM;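 active means ratio percent of control, averaged over triplicates, above buffer control mean plus 5 SD, cut at about 64% in these data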;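 further: ratio is the fluorescence rise from min to max over baseline after thallium stimulus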
KCNK3 uninduced: activity in cells without induced KCNK3 expression; non-induced KCNK3 parental cells, FluxOR thallium flux; stronger effect = lower value; shares compounds with KCNK3 block; thallium flux ratio (lower = more inhibition) at 10 µM; 2,400 tested, 40% active; AID 651747;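 active means thallium flux ratio, averaged over three wells, more than 5 SD below the buffer control mean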;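 further: host cells are CHO cells without KCNK3 induction; ratio is peak minus trough fluorescence over baseline then normalized to buffer controls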
Active calls of the source: *; i = inactive; x = not tested or not shown.

SMILES | KCNK3 block | KCNQ1 act | KCNK9 block | KCNQ1 block | KCC2 mod | hERG rescue | KCNK3 inh conf | KCNK3 uninduced
CC(C)N(C(=O)CSc1nc(Cc2ccccc2)nc2ccccc12)C(C)C | -9.47* | i | i | i | x | -10.2 | 95.7* | i
COc1ccc(-c2[nH]ncc2CN(C)C(C)c2cccs2)c(F)c1 (stereo not drawn) | -9.5* | i | i | i | x | -4.5 | 101.0* | i
CNC(=O)C1CC(=O)N(CCCc2ccccc2)C(=Nc2ccccc2)S1 (stereo not drawn) | i | i | i | i | -2.41 | -7.3 | x | x
Cc1cc2oc(=O)cc(CN(C)Cc3ccccc3F)c2cc1Cl | -12* | i | i | i | x | -7.1 | 117.7* | 0.143*
Cc1ccc(-n2nnnc2SC(C)C(N)=O)c(C)c1 (stereo not drawn) | i | i | i | i | 0.389 | -8.6 | x | x
COc1ccc(-c2oc(=O)c3cc(OC)c(OC)cc3c2C#C[C@]2(O)CC[C@H]3[C@@H]4CCc5cc(OC)ccc5[C@H]4CC[C@@]32C)cc1 | i | x | x | x | x | x | x | x
O=C(OCC(=O)N1CCN(c2ccccc2)CC1)c1cccc(Cl)c1 | i | i | i | i | -1.1 | -10.3 | x | x
Cc1cccc(NC(=O)N2CCN(Cc3ccc(Cl)cc3)CC2)c1 | i | i | i | i | -2.64 | -9.3 | x | x
COc1ccc(N2CCN(c3oc(-c4ccccc4OC)nc3C#N)CC2)cc1 | i | i | i | i | x | -10.0 | x | x
C=CCOc1ccc(C(=O)n2cc(C(=O)OC)c3ccccc32)cc1 | -9.28* | i | i | i | x | -1.8 | 113.7* | i
CC1CC(Nc2ccccc2)c2ccccc2N1C(=O)c1ccco1 (stereo not drawn) | -13.1* | i | i | i | -2.06 | -10.3 | 115.3* | i
NC(=O)C12C(=O)NC(=O)C1(C(=O)O)C21CCCC1 (stereo not drawn) | i | x | x | x | x | x | x | x
C=CCOC1COC2C(OCC=C)COC12 (stereo not drawn) | i | x | x | x | x | x | x | x
Cc1ccc2c(CN(C)Cc3cccc(Cl)c3)cc(=O)oc2c1C | -8.73* | i | i | i | x | -7.8 | 126.3* | i
CCOC(=O)C1CCN(c2nc3c(C)cccn3c(=O)c2/C=C(\C#N)S(=O)(=O)c2ccccc2)CC1 | -9.32* | i | i | i | -1.01 | -12.6 | 95.0* | i
CC1=CC(C)(C)N2C(=O)C3(C(C#N)=C(N)Oc4cc(O)ccc43)c3c(C)c(C)cc1c32 (stereo not drawn) | -8.91* | i | i | i | x | -16.2 | 81.0* | 0.16*
Cc1cccc(C(=O)NN/C=C/C(=O)c2ccccc2)c1 | -9.05* | i | i | i | x | -6.1 | 100.0* | i
O=C(Nc1nnc(-c2ccco2)o1)c1ccc(N2C(=O)CCC2=O)cc1 | i | i | i | i | -0.493 | -9.2 | x | x
Cc1cccc(C(=O)NCC(=O)OCCOc2ccccc2Cl)c1 | -9.14* | i | i | i | x | -17.3 | 86.3* | i
CC(=O)c1c(C)[nH]c(C(=O)Nc2ccc(Cl)c(S(=O)(=O)N(C)C)c2)c1C | -10.8* | i | i | i | 0.452 | -35.0 | 103.0* | i
Cc1cccc(-n2c(SCC(=O)N3CC(=O)Nc4ccccc43)nc3ccccc3c2=O)c1 | -10.4* | i | i | i | -0.785 | -15.3 | 100.0* | i
CCC(C)(c1ccc(C(=O)OC)s1)c1ccc(C(=O)OC)s1 | -9.06* | i | i | i | -0.0151 | -6.8 | 119.0* | 0.141*
O=C(Nc1cccc(C(=O)O)c1)/C(=C\c1ccccc1Cl)NC(=O)c1ccco1 | i | i | i | i | x | -14.2 | x | x
CCc1nc(N2CCN(C(=S)NCCCOC)CC2)c2c3c(sc2n1)CCCC3 | -8.87* | i | i | i | x | -14.1 | 95.3* | 0.15*
O=C(CC(Cc1ccccc1)C(=O)O)Nc1cccc(C(F)(F)F)c1 (stereo not drawn) | i | i | i | i | x | -9.7 | x | x
SMILES | KCNK3 block | KCNQ1 act | KCNK9 block | KCNQ1 block | KCC2 mod | hERG rescue | KCNK3 inh conf | KCNK3 uninduced
Cc1cc2oc(=O)cc(CN(C)Cc3ccccc3)c2cc1C(C)C | -8.94* | i | i | 7* | x | -9.3 | 98.7* | 0.136*
Cc1ccc(S(=O)(=O)N2CCOCC2)cc1C(=O)NCCc1ccc(Cl)cc1 | i | x | x | x | x | x | x | x
O=C(OCc1nc(-c2ccccc2)oc1COC(=O)c1ccco1)c1ccco1 | -9.08* | i | i | i | x | -3.1 | 101.7* | i
Cc1ccc(NC(=O)c2cccnc2C(=O)O)nc1 | i | i | i | i | x | -0.1 | x | x
CCc1ccccc1Nc1ncnc2ccccc12 | i | i | i | i | x | -0.8 | x | x
CCN(Cc1ccc(C#CCCO)cc1)CC1CCCN(CCc2cccc(F)c2)C1 (stereo not drawn) | i | i | i | i | x | -4.0 | x | x
Cc1cc2c(Nc3ccc(C(=O)O)cc3)ncnc2s1 | -10.3* | i | i | i | x | -3.9 | 62.0* | i
O=[N+]([O-])c1ccc(SCc2c(F)cccc2Cl)nc1 | -8.87* | i | i | i | x | -9.9 | 96.7* | i
Cc1ccc(C)c(OCC(=O)OCC(=O)Nc2c(C)nn(-c3ccccc3)c2C)c1 | i | i | i | i | x | -9.9 | x | x
Cc1ccc(C(C)C)c(OCC(=O)OCC(=O)NC2CC2)c1 | i | x | x | x | x | x | x | x
CCc1ccc(NC(=O)N(CCCN2CCOCC2)C(C)c2cc3cccc(OC)c3o2)cc1 (stereo not drawn) | -8.83* | i | i | i | -1.94 | -13.2 | 118.0* | i
COc1ccc(C(=O)NCc2ccccc2CN2CCCC2)cc1S(=O)(=O)Nc1ccc(C)cc1 | i | x | x | x | x | x | x | x
CC(C)OC(=O)NC(c1ccccc1)C(Cl)(Cl)Cl (stereo not drawn) | i | i | i | i | -0.022 | -17.5 | x | x
Cc1nc(C(=O)Nc2cccc(Cl)c2)nn1-c1cc(OC(C)C)c(Cl)cc1Cl | -8.9* | i | i | i | x | -11.3 | 96.3* | i

Source: PubChem BioAssay
